Assay outcomes: PubChem BioAssay, The Scripps Research Institute Molecular Screening Center
Only some compounds are listed: those with a hit (about 3.6% of all), similar ones and a draw of the others.
PAFAH1B3 FP inh: PAFAH1B3 enzyme inhibitors, primary screen, biochemical, fluorescence polarization, human; Platelet-activating factor acetylhydrolase IB subunit alpha1 (Homo sapiens), Q15102; recombinant PAFAH1B3, FP-rhodamine probe; inhibition, % at 3.39 µM; 0.28% of 340,000 active; AID 492972, 2010;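 active = inhibition above the screen-wide average of all tested compounds plus 3 SD, cut at about 25% in these data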;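 also: 0% = enzyme with DMSO only and 100% = wells lacking PAFAH1B3 protein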
Target sequence (Q15102 whole entry, looked up): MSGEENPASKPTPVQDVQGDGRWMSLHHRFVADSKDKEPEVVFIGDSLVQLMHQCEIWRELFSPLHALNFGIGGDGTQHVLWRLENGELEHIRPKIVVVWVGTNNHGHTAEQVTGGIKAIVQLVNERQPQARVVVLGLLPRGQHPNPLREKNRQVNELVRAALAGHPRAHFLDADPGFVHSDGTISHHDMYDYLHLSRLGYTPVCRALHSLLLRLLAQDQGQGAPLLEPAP
PAFAH1B2 inh: PAFAH1B2 enzyme inhibitors, primary screen, biochemical, fluorescence polarization, human; Platelet-activating factor acetylhydrolase IB subunit alpha2 (Homo sapiens), P68402; recombinant PAFAH1B2, FP-rhodamine activity probe; inhibition, % at 3.39 µM; 1.2% of 340,000 active;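 active = inhibition above the mean of all tested compounds plus 3 SD, cut at about 24% in these data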;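 also: 0% = enzyme with DMSO and 100% = wells lacking PAFAH1B2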
Target sequence (P68402 whole entry, looked up): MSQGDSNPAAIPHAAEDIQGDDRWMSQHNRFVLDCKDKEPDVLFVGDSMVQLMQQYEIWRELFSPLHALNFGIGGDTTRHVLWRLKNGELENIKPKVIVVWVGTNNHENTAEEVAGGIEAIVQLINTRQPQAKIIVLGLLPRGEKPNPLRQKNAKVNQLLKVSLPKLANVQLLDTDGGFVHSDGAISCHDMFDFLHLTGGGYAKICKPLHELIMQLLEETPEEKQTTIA
VIM-2 inh: VIM-2 metallo-beta-lactamase inhibitors, primary screen, biochemical, epi-absorbance readout, Pseudomonas aeruginosa enzyme; purified VIM-2, nitrocefin hydrolysis, epi-absorbance fluorescence; AID 1527, 2009; 0.89% of 290,000 active; inhibition, % at 5.6 µM;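 active = inhibition above the mean of all tested compounds plus 3 SD, cutoff set per screening run, cut at about 7.5% in these data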;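 also: red hydrolysis product quenches plate fluorescence so inhibitors raise well fluorescence; 0% = enzyme with DMSO and 100% = DMSO without enzyme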
pPAFAH FP inh: pPAFAH enzyme inhibitors, primary screen, biochemical, fluorescence polarization, human. inhibition, % at 3.39 µM. Platelet-activating factor acetylhydrolase (Homo sapiens), Q13093. 1.5% of 330,000 active. recombinant pPAFAH, FP-rhodamine probe fluorescence polarization. AID 463082, 2010;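 active = inhibition above the mean inhibition across the screen plus 3 SD, cut at about 25% in these data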;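 also: inhibitors block binding of the rhodamine activity-based probe so polarization drops; 0% = enzyme with DMSO and 100% = wells lacking pPAFAH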
PAFAH2 inh: PAFAH2 enzyme inhibitors, primary screen, biochemical, fluorescence polarization, human; Platelet-activating factor acetylhydrolase 2, cytoplasmic (Homo sapiens), Q99487; recombinant PAFAH2, FP-rhodamine activity probe; inhibition, % at 3.39 µM; 0.99% of 340,000 active;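 active = inhibition above the mean over all tested compounds plus 3 SD, cut at about 30% in these data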;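 also: inhibitors block probe labeling of enzyme so polarization drops; 0% = enzyme with DMSO and 100% = wells lacking PAFAH2 protein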
IMP-1 inh: IMP-1 metallo-beta-lactamase inhibitors, primary screen, biochemical, epi-absorbance readout, Pseudomonas aeruginosa enzyme; metallo-beta-lactamase IMP-1 (Pseudomonas aeruginosa); purified IMP-1, nitrocefin hydrolysis, epi-absorbance fluorescence; inhibition, % at 5.6 µM; 0.45% of 290,000 active; AID 1556, 2009;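 active = inhibition above the mean plus 3 SD of all compounds in the same screening run, cut at about 4.5% in these data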;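 also: 0% = IMP-1 with DMSO and 100% = DMSO wells lacking enzyme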
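System: purified IMP-1 / Input: IMP-1 dispensed at 0.2 nM / Medium: 50 mM HEPES pH 7.1, 50 µM ZnSO4, 0.05% Brij 35 / Timing: 15 min enzyme–compound preincubation, then 25 min nitrocefin reaction, 25 °C / Technique: plate fluorescence quenching by hydrolysis product, ex 480/em 530 nm / Repeats: singlicate testing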
Active calls of the source: *.

O=C(Nc1nccs1)C1CC=CCC1C(=O)OCC(F)(F)C(F)F (configuration not stated) was read as PAFAH1B3 FP inh -3.1, PAFAH1B2 inh 2.5, pPAFAH FP inh -2.8 and PAFAH2 inh -0.7.
`C=CCC[C@H](Cc1ccc(F)cc1)C(=O)OC[C@H](Cc1c[nH]c2ccccc12)NC(=O)[C@@H](CC=C)CC(=O)N[C@H](CO)Cc1ccccc1` gave PAFAH1B3 FP inh -1.3, PAFAH1B2 inh 0.0, pPAFAH FP inh 9.2 and PAFAH2 inh -4.7.
For O=C(NN1C(=O)/C(=C/c2cc([N+](=O)[O-])ccc2O)SC1=S)c1ccccc1O the results were pPAFAH FP inh 16.4.
For COc1ccc(C)cc1NC(=O)CN1CCN(S(=O)(=O)c2ccc(Cl)cc2)CC1 the results were PAFAH1B3 FP inh 9.3, PAFAH1B2 inh 27.6*, VIM-2 inh -2.5, pPAFAH FP inh -4.3, PAFAH2 inh 2.3 and IMP-1 inh -2.3.
Screening COC(=O)C1=C(CSc2nc3c(cc2C#N)CN(C)CC3)OC(N)=C(C#N)C1c1ccccc1F (configuration not stated) returned PAFAH1B3 FP inh 8.8, PAFAH1B2 inh 10.7, VIM-2 inh 2.2, pPAFAH FP inh 28.4*, PAFAH2 inh 15.2 and IMP-1 inh 0.5.
For N#CCC(=O)Nc1sc2c(c1C(N)=O)CCCC2 the results were PAFAH1B3 FP inh 3.2, PAFAH1B2 inh -0.5, VIM-2 inh -4.8, pPAFAH FP inh 32.7*, PAFAH2 inh -4.5 and IMP-1 inh -3.7.
Screening O=C(NN1CCOCC1)c1cccc(Cl)c1 returned PAFAH1B3 FP inh 0.7, PAFAH1B2 inh -4.2, VIM-2 inh -2.4, pPAFAH FP inh -3.1, PAFAH2 inh -4.0 and IMP-1 inh -2.4.
CCN(C(=O)COC(=O)c1ccc(Cl)c(S(=O)(=O)N2CCCCC2)c1)C1CCS(=O)(=O)C1 (configuration not stated) was read as PAFAH1B3 FP inh 10.4, PAFAH1B2 inh 1.9, pPAFAH FP inh 1.6 and PAFAH2 inh 5.5.
Screening O=Cc1cc2ccccc2nc1SCc1ccc(Cl)c(Cl)c1 returned PAFAH1B3 FP inh -10.0, PAFAH1B2 inh -2.9, VIM-2 inh -0.6, pPAFAH FP inh 0.0, PAFAH2 inh -10.6 and IMP-1 inh 4.7*.
Screening CCOc1cc(/C=N/Nc2nc(-c3cccs3)c(NC(C)=O)s2)ccc1O returned PAFAH1B3 FP inh 12.0, PAFAH1B2 inh 1.4, VIM-2 inh -3.9, pPAFAH FP inh 24.9*, PAFAH2 inh -5.1 and IMP-1 inh -3.0.
Cc1ccc(OCCC(=O)OCC(=O)NC2CCCC(C)C2C)cc1 (configuration not stated) was read as PAFAH1B3 FP inh 5.3, PAFAH1B2 inh 33.6*, pPAFAH FP inh 22.0 and PAFAH2 inh -3.2.
For O=C(c1ccc(Cl)cc1)N1CCN(CCc2ccccn2)CC1 the results were PAFAH1B3 FP inh -1.0, PAFAH1B2 inh 2.7, VIM-2 inh -2.6, PAFAH2 inh 0.6 and IMP-1 inh -2.4.
Screening Cc1onc(-c2ccc(Cl)cc2)c1-c1ccnc(SCC(=O)Nc2ccc(C(C)C)cc2)n1 returned PAFAH1B3 FP inh -13.5, PAFAH1B2 inh 29.9*, VIM-2 inh -2.8, pPAFAH FP inh -0.2, PAFAH2 inh -16.5 and IMP-1 inh -1.4.
Screening Cc1cccc(OCc2nc(C#N)c(NCc3ccc4c(c3)OCO4)o2)c1 returned PAFAH1B3 FP inh 2.3, PAFAH1B2 inh 7.4, VIM-2 inh 0.3, pPAFAH FP inh 0.4, PAFAH2 inh 2.6 and IMP-1 inh 0.7.
O=C(CC1C(=O)NCCN1Cc1ccccn1)NCCc1ccccc1F (configuration not stated) was read as PAFAH1B3 FP inh 8.3, PAFAH1B2 inh -0.9, VIM-2 inh -3.2, pPAFAH FP inh 0.2, PAFAH2 inh -1.3 and IMP-1 inh -3.3.
`O=C(COc1c(Br)cc(Br)c2cccnc12)Nc1ccccc1F` gave PAFAH1B3 FP inh 10.8, PAFAH1B2 inh 2.3, VIM-2 inh -4.2, pPAFAH FP inh 30.3*, PAFAH2 inh 3.7 and IMP-1 inh -3.0.
`COc1ccc(S(=O)(=O)Nc2ccccc2C)cc1C(=O)N1CCOCC1` gave PAFAH1B3 FP inh 3.4, PAFAH1B2 inh 1.3, VIM-2 inh 0.2, pPAFAH FP inh 25.6*, PAFAH2 inh 7.8 and IMP-1 inh -1.8.
`Cn1c(=O)c2nc(-c3ccccc3)c(-c3ccccc3)nc2n(C)c1=O` gave PAFAH1B3 FP inh 3.5, PAFAH1B2 inh 1.9, pPAFAH FP inh -0.3 and PAFAH2 inh 5.2.
`CC1CCC2(CC1)SCC(=O)N2c1ccc(F)cc1` (configuration not stated) gave PAFAH1B3 FP inh -1.7, PAFAH1B2 inh 24.6*, VIM-2 inh -0.6, pPAFAH FP inh 3.1, PAFAH2 inh -2.8 and IMP-1 inh 2.8.
CC(=O)C1=C(O)C(=O)N(c2ccc(S(N)(=O)=O)cc2)C1c1cccc([N+](=O)[O-])c1 (configuration not stated) was read as PAFAH1B3 FP inh 1.0, PAFAH1B2 inh 2.8, VIM-2 inh -2.3, pPAFAH FP inh 3.2, PAFAH2 inh -2.2 and IMP-1 inh -2.6.
For O=S(=O)(c1ccc(F)cc1)n1cnc2ccccc21 the results were PAFAH1B3 FP inh 14.4, PAFAH1B2 inh 25.8*, VIM-2 inh -2.8, pPAFAH FP inh -6.1, PAFAH2 inh 5.1 and IMP-1 inh -4.8.
`O=C(COC(=O)c1ccc(S(=O)(=O)N2CCCCC2)cc1)Nc1ccccc1` gave PAFAH1B3 FP inh 0.5, PAFAH1B2 inh 0.6, pPAFAH FP inh 5.7 and PAFAH2 inh 0.8.
Cc1c(Cl)cccc1NC(=O)CSc1sc2c(O)cc(=O)[nH]c2c1C#N was read as PAFAH1B3 FP inh 4.1, PAFAH1B2 inh 7.7, VIM-2 inh -0.3, pPAFAH FP inh 19.8, PAFAH2 inh -1.3 and IMP-1 inh -2.7.
`COc1ccc(/C=N/Nc2ccc([N+](=O)[O-])cc2)cc1O` gave PAFAH1B3 FP inh 12.5, PAFAH1B2 inh 1.6, VIM-2 inh -0.5, pPAFAH FP inh 18.0, PAFAH2 inh 0.7 and IMP-1 inh -1.4.
CCc1ccc(S(=O)(=O)/N=C2\C=CC(=O)c3ccccc32)cc1 was read as VIM-2 inh -2.7, pPAFAH FP inh 40.1* and IMP-1 inh -2.9.
Screening O=C(COC(=O)CCC(=O)c1ccc(F)cc1)Nc1ccc(Cl)cn1 returned PAFAH1B3 FP inh 6.1, PAFAH1B2 inh 3.8, pPAFAH FP inh 11.4 and PAFAH2 inh -1.8.
`CCc1cc(CNC(=O)c2ccc(OC3CCN(CCc4ccccc4)CC3)cc2)on1` gave PAFAH1B3 FP inh 10.5, PAFAH1B2 inh 6.3, VIM-2 inh -1.5, pPAFAH FP inh -0.5, PAFAH2 inh 0.9 and IMP-1 inh 13.1*.
Screening Cc1cc(NC(=O)CSc2n[nH]c(-c3ccc(Cl)cc3Cl)n2)no1 returned PAFAH1B3 FP inh -4.1, PAFAH1B2 inh 0.5, pPAFAH FP inh -4.9 and PAFAH2 inh 3.8.
